These results are taken from ChEMBL document CHEMBL4304839, “Development of a novel class of peroxisome proliferator-activated receptor (PPAR) gamma ligands as an anticancer agent with a unique binding mode based on a non-thiazolidinedione scaffold” (Bioorg Med Chem, 2019).

The source made the active and inactive calls. The rule behind the calls is not given here.

Data set [1] can be described thus: AUC in BALB/c mouse at 10 mg/kg, po by LC-MS/MS analysis. Type of data set: ADME, organism-based. The note with it: in vivo. In outline: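 Male BALB/c mice, single oral dose 10 mg/kg (n = 2). Tail-vein blood at set times, plasma protein-precipitated with acetonitrile plus internal standard, LC-MS/MS (APCI, positive ion), quantified against standard curve in control plasma; AUC by noncompartmental analysis of concentration-time profile.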

For data set [2], the target named is T1, Peroxisome proliferator-activated receptor gamma (Homo sapiens) (UniProt P37231).
T1 sequence (whole entry): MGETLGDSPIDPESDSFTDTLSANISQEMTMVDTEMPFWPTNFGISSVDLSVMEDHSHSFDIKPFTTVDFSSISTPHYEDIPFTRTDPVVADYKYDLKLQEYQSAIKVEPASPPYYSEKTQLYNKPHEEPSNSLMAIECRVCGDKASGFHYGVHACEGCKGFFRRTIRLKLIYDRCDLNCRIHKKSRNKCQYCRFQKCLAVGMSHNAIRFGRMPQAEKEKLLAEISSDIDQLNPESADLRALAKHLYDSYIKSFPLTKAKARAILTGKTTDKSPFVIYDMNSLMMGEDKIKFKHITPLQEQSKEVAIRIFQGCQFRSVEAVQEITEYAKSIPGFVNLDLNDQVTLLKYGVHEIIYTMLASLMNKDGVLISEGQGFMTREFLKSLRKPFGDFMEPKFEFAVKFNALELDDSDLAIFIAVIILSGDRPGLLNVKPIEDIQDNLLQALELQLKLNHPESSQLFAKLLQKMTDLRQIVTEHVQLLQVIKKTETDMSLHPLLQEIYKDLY
The experiment in a line: Transactivation of chimeric GAL4-fused human PPARgamma transfected in HEK293EBNA cells measured at 24 hrs after drug treatment by steady-Glo luciferase assay reagent based luminescence assay relative to pioglitazone. Type of data set: cell-based. In outline:
(§1)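 HEK293EBNA cells in DMEM with 10% FBS, 37 °C, 5% CO2, transiently co-transfected with pM-human PPARγ/GAL4 expression vector and pZAC19-Luc reporter; 24 h later plated and treated with compound 1-3000 nM (n = 3 per concentration), diluted from DMSO in unsupplemented DMEM, for 24 h. Steady-Glo luciferase readout, normalized to pioglitazone 1000 nM (100%); EC50 at 50% of own maximum.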

The target of data set [3] is T1, Peroxisome proliferator-activated receptor gamma (Homo sapiens). Kind of data set: Agonist activity at PPARgamma in human MKN45 cells assessed as induction of cell aggregation incubated for 5 days by Hoechst 33342 staining based IN cell analyzer method relative to (E)-3-(1-(8-((4-methyl-2-propyl-1H-benzo[d]imidazol-1-yl)methyl)dibenzo[b,e]oxepin-11(6H)-ylidene)ethyl)-1,2,4-oxadiazol-5(4H)-one. In outline:
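MKN45 cells in RPMI1640 with 10% FBS at 37 °C, 5% CO2, seeded 2500 cells/well and exposed to compound 1-1000 nM (n = 3 per concentration) for 5 days. Nuclei stained with Hoechst 33342, imaged on IN Cell Analyzer, nuclear area computed. Maximum activity expressed as % of reference compound maximum; EC50 = concentration giving 50% of own maximum.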

In data set [4] the target is T2, Peroxisome proliferator-activated receptor gamma (Homo sapiens, UniProt P37231).
T2 sequence (P37231 whole entry): T1 sequence (whole entry)
Kind of data set: Transactivation of chimeric GAL4-fused human PPARgamma transfected in HEK293EBNA cells measured at 24 hrs after drug treatment by steady-Glo luciferase assay reagent based luminescence assay. Type of data set: cell-based. In outline: as §1

Data set [5] can be described thus: Intrinsic clearance in human liver microsomes incubated for 30 mins in presence of NADPH by LC-MS/MS analysis. (In general: Liver microsomes are a subcellular fraction often used to study metabolism.)
The nature of data set [6]: Toxicity in C57BL/6 mouse assessed as hematocrit level at 40 mg/kg (reference value: 45%). Type of data set: organism-based. The note with it: in vivo.
Data set [7] is described as follows: Toxicity in Crlj:CD1(ICR) mouse assessed as serum hematocrit value at 200 mg/kg, po bid for 4 days by micro-hematocrit method (reference value: 44.1%). Format: organism-based. To be noted: in vivo, 96 h.
Data set [8] deals with Homo sapiens. Kind of data set: Antitumour activity against human AsPC1/AG1 cells xenografted in SCID mouse assessed as increase in angptl4 mRNA expression at 100 mg/kg, po bid for 14 days starting from 7th day post tumor inoculation and measured at 4 hrs post last dose by qRT-PCR analysis.
A short description of data set [9]: Antitumour activity against human AsPC1/AG1 cells xenografted in SCID mouse assessed as minimal dose required for reduction in tumor volume administered orally bid for 14 days starting from 7th day post tumor inoculation. Type of data set: functional. The note with it: ASPC1, po, 336 h, read-out: MED. In outline:
(§2)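 Male SCID mice (8 weeks) inoculated s.c. with 3×10^7 AsPC-1/AG1 cells; from day 7, randomized by tumour volume into groups of 5 given 12.5, 25, 50 or 100 mg/kg or 0.5% MC400 vehicle orally twice daily for 14 days. Volume = 0.5 × major × minor² measured twice weekly; relative volume V/V0 versus day 0; Steel test, P < 0.05.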
In general terms: Xenograft models place foreign cells or tissue in a host animal.

The subject of data set [10] is Homo sapiens. Kind of data set: Antitumour activity against human AsPC1/AG1 cells xenografted in SCID mouse assessed as saturated level of reduction in tumor volume at >25 mg/kg, po bid for 14 days starting from 7th day post tumor inoculation and measured after 10 days. Type of data set: functional, organism-based. An outline of the steps:
as §2

A short description of data set [11]: Toxicity in Crlj:CD1(ICR) mouse assessed as serum hematocrit value at 50 mg/kg, po bid for 4 days by micro-hematocrit method (reference value: 44.1%). Type of data set: organism-based. To be noted: in vivo, 96 h.
Data set [12] deals with Homo sapiens. Kind of data set: Antitumour activity against human AsPC1/AG1 cells xenografted in SCID mouse assessed as increase in cell differentiation marker krt20 mRNA expression level at 100 mg/kg, po bid for 14 days starting from 7th day post tumor inoculation and measured at 4 hrs post last dose by qRT-PCR analysis. Format: functional, organism-based. In outline: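 Male SCID mice bearing s.c. AsPC-1/AG1 tumours (3×10^7 cells in PBS), dosed orally twice daily for 14 days from day 7 after inoculation; vehicle 0.5% MC400. Tumours collected 4 h after last dose; angptl4 and krt20 mRNA measured by qPCR, fold induction relative to baseline.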

In data set [13] the test system is Homo sapiens. The experiment in a line: Antitumour activity against human AsPC1/AG1 cells xenografted in SCID mouse assessed as reduction in tumor volume at 12.5 to 100 mg/kg, po bid for 14 days starting from 7th day post tumor inoculation. Format: functional, organism-based. In outline: as §2

The AUC is the area under the concentration-time curve, a measure of exposure. The term EC50 denotes the concentration that produces a half-maximal response. Read a high EC50 as a need for much substance. `C/C(=C1/c2ccc(Cc3c(C4CC4)nc4cc(F)ccn34)cc2COc2cc(F)ccc21)c1noc(=O)[nH]1`: in data set [1], the AUC was 5510 ng·h/mL. For the same compound, the figures for the Emax in data set [2] and in data set [3] were 13.5% and 112%, respectively. In data set [4], the EC50 amounted to 13 nM.
With `C/C(=C1/c2ccc(Cc3c(C4CC4)nc4ccccn34)cc2COc2cc(F)ccc21)c1noc(=O)[nH]1`, the AUC in [1] stood at 3750 ng·h/mL. Further, the Emax was determined as 9.8% in data set [2] and 106% in data set [3]. For the same compound, in [4], the 50% effective concentration (EC50) amounted to 19 nM.
A word on the CLint scaled: it is a measure of how fast metabolising enzymes remove a compound, apart from limits set by blood flow. In data set [1], `C/C(=C1/c2ccc(Cn3c(C4CC4)nc4cscc43)cc2COc2cc(F)ccc21)c1noc(=O)[nH]1` had an AUC of 196 ng·h/mL. For the same compound, the Emax in data set [2] is 13.7%; in data set [3] it was 105%. The CLint scaled at 0.5 h in [5] was 41.7 mL/min/kg. The EC50 in data set [4] was 21 nM.
The like results for `C/C(=C1/c2ccc(Cc3c(C4CC4)nc4ccc(Cl)cn34)cc2COc2cc(F)ccc21)c1noc(=O)[nH]1` were, in that order, 1710 ng·h/mL, 15.1%, 102%, 66.7 mL/min/kg and 11 nM.
As to `CCc1ccc(CCOc2ccc(CC3SC(=O)NC3=O)cc2)nc1` (centres undefined) [PIOGLITAZONE], in data set [6], the Activity was 41%.
In the case of `C/C(=C1/c2ccc(Cc3c(C4CC4)nc4c(Cl)cccn34)cc2COc2cc(F)ccc21)c1noc(=O)[nH]1`, the AUC in [1] is 6890 ng·h/mL. In addition, the Emax in data set [2] stood at 10.6%; in [3], 103%. The Activity in [7] is given as 42%; in data set [11] it was 42.9%. Moreover, the result in data set [8] and in [12] was Active. Besides, the minimal effective dose in data set [9] lay within 12.5 to 25 mg/kg. For the same compound, the inhibition result in [10] and in [13] was “Active” each time.
As to `C/C(=C1/c2ccc(Cn3c(C4CC4)nc4c(Cl)nccc43)cc2COc2cc(F)ccc21)c1noc(=O)[nH]1`, the Emax in data set [2] is 13.7%; in [3], 105%. In [5], the CLint scaled at 0.5 h was 167 mL/min/kg. Moreover, in [4], the EC50 fell in the range of 24 to 59 nM.
On to `CCCc1nc2c(C)cccc2n1Cc1ccc2c(c1)OCc1ncccc1/C2=C(\C)c1noc(=O)[nH]1`, for which the intrinsic metabolic clearance (CLint scaled) at 0.5 h in [5] is 34.3 mL/min/kg. In [4], this compound displayed an EC50 of 2190 nM.
The like results for `CCCc1nc2c(C)cccc2n1Cc1ccc2c(n1)COc1ccccc1/C2=C(\C)c1noc(=O)[nH]1` were, in that order, greater than 415 mL/min/kg and 86 nM.
`C/C(=C1/c2ccc(Cc3c(C4CC4)nc4c5c(ccn34)OCC5)cc2COc2cc(F)ccc21)c1noc(=O)[nH]1` showed an AUC in data set [1] of 8760 ng·h/mL. In addition, the Emax was determined as 9.7% in data set [2] and 110% in data set [3]. For the same compound, in data set [5], the intrinsic metabolic clearance (CLint scaled) at 0.5 h is 33.3 mL/min/kg. A half-maximal response in data set [4] (EC50) required 23 nM.
With `CCCc1nc2ccccc2n1Cc1ccc2c(c1)COc1cc(F)ccc1/C2=C(\C)c1noc(=O)[nH]1`, the area under the curve (AUC) in [1] was 1480 ng·h/mL. In addition, the Emax in data set [2] is 11.7%; in data set [3], 104%.
`C/C(=C1/c2ccc(Cc3c(C4CC4)nc4cc(Cl)ccn34)cc2COc2cc(F)ccc21)c1noc(=O)[nH]1`: the exposure (AUC) in data set [1] is 10200 ng·h/mL. In addition, the Emax is 12.6% in data set [2] and 101% in data set [3]. In addition, the EC50 in data set [4] was 3.6 nM.
For the compound `C/C(=C1/c2ccc(Cn3c(C4CC4)nc4c(Cl)ccnc43)cc2COc2cc(F)ccc21)c1noc(=O)[nH]1`, the Emax in [2] came to 10.3%; in data set [3], 101%. Also, in [5], the CLint scaled at 0.5 h was 38.3 mL/min/kg. This compound showed a concentration giving a half-maximal response (EC50) in data set [4] of 32 to 38 nM.
Compound `COCc1nc2c(Cl)cccn2c1Cc1ccc2c(c1)COc1cc(F)ccc1/C2=C(\C)c1noc(=O)[nH]1` returned an area under the curve (AUC) in data set [1] of 1090 ng·h/mL. Also, the Emax in data set [2] was found to be 7.4%; in [3], 96%. In addition, the CLint scaled at 0.5 h in data set [5] was 21.7 mL/min/kg. This compound also gave an EC50 in data set [4] of 7.3 nM.
The compound `COCc1nc2cc(Cl)ccn2c1Cc1ccc2c(c1)COc1cc(F)ccc1/C2=C(\C)c1noc(=O)[nH]1` showed an AUC in [1] of 2450 ng·h/mL. Besides, the Emax was determined as 9% in data set [2] and 106% in [3].
As to `CCCc1nc2ccccc2n1Cc1ccc2c(c1)COc1ccc(F)cc1/C2=C(\C)c1noc(=O)[nH]1`, the Emax in data set [2] came to 6.9%; in data set [3], 102%. In addition, in data set [5], the CLint scaled at 0.5 h was greater than 415 mL/min/kg.
`CCCc1nc2ccccc2n1Cc1ccc2c(c1)COc1c(F)cccc1/C2=C(\C)c1noc(=O)[nH]1`: the Emax worked out at 8.7% in data set [2] and 101% in data set [3]. The CLint scaled at 0.5 h in data set [5] was 377 mL/min/kg. The same compound came in with an EC50 in [4] of 4.4 nM.
`CCCc1nc2c(C)cccc2n1Cc1ccc2c(c1)COc1ccccc1/C2=C(\C)c1noc(=O)[nH]1`: the intrinsic clearance (CLint scaled) at 0.5 h in data set [5] is greater than 415 mL/min/kg.
